A selection: hits, their analogues and other compounds. The true share with any hit is near 1.5%.
SIRT5 block = sirtuin-5 (human) deacylase inhibition. Q9NXA8. Purified SirT5, succinyl-peptide AMC, trypsin-coupled fluorescence. inhibition, % at 15 µM. 330,000 compounds, 1.1% hits; in the data active means inhibition above about 15%
Target sequence (Q9NXA8 whole entry, looked up): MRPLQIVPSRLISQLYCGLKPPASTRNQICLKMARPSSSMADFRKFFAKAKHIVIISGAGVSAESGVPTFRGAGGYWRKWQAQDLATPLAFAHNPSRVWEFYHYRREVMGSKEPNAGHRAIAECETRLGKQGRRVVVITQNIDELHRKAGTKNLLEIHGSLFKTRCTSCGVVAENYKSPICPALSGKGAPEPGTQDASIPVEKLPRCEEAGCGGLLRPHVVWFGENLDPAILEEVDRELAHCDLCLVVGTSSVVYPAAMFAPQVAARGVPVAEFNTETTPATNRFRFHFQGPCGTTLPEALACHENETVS
CRFBP-R2 block = CRF-BP/CRF-R2 complex antagonism; HEK293 CRF-R2/CRF-BP, CRF-induced calcium fluorescence; 350,000 compounds, 0.59% hits; AID 588475; inhibition, % at 11.8 µM;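 active means inhibition of the ligand-induced calcium signal above about 50% at the single tested concentration, limit read from the data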
PKA-R2B act = PKA-R2B complex activation. activation, % at 11.4 µM. PKA-R2B holoenzyme dissociation, Cy5-IP20 fluorescence polarization; R2B truncated from residue 108, S112A mutant; 0% DMSO only, 100% 113 µM cGMP. P22694+P31323. 340,000 compounds, 0.079% hits;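 active means activation above a cutoff set at the mean over all compounds plus 3 SD, cut at about 18% in these data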;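 further: higher means more holoenzyme dissociation and a rise in polarization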
PKA-R1A act = activators of PKA-R1A complex | P00514+P68181 | PKA-R1A dissociation, Cy5-IP20 fluorescence polarization; scaled: DMSO 0%, 113 µM cGMP 100% | activation, % at 11.4 µM | 340,000 compounds, 0.083% hits;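 active means percent activation above the mean of all tested compounds plus 3 SD, cut at about 19% in these data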;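 further: higher means more PKAc released from R1A so a rise in polarization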
S100A4 inh HTS = S100A4-myosin IIA interaction inhibition | P26447 | S100A4/TAMRA-MyoIIA peptide fluorescence polarization | 360,000 compounds, 0.14% hits | inhibition, % at 10.7 µM;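 active means mean inhibition of at least 70% across replicates, with every replicate also reaching that level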
Target sequence (P26447 whole entry, looked up): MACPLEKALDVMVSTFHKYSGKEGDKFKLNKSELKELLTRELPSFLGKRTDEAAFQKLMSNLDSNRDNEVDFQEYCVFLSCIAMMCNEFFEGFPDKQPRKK
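Test system: S100A4 monomer protein. Medium: HEPES buffer with Ca2+, pH 7.2. Reagent: fluorescent myosin IIA peptide, 5 nM. Compound dosing: single-point compound testing. Timing: 5 min between mix addition and reading. Benchmarks: DMSO neutral and TFP positive wells.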
An asterisk follows results filed as active; nt = not tested or not shown.

SMILES	SIRT5 block	CRFBP-R2 block	PKA-R2B act	PKA-R1A act	S100A4 inh HTS
O=C(NCC[C@H]1CC[C@H](NC(=O)C2CC2)[C@H](CO)O1)c1cc(Cl)cc(Cl)c1	-5	nt	nt	nt	-20
CC(=O)N(C)C[C@H]1Oc2ncc(C#C[C@@H](C)O)cc2C(=O)N([C@@H](C)CO)C[C@H]1C	5	nt	nt	nt	9
C[C@H](CO)N1C[C@H](C)[C@@H](CN(C)Cc2ccccc2)Oc2c(cccc2N(C)C)C1=O	1	nt	nt	nt	15
C[C@@H]1CCCCO[C@@H](CN(C)S(=O)(=O)c2ccccc2)[C@@H](C)CN([C@@H](C)CO)C(=O)c2cc(NC(=O)CCCN(C)C)ccc2O1	3	nt	nt	nt	151*
C[C@@H]1CN([C@H](C)CO)C(=O)c2ccccc2-c2ccccc2CO[C@H]1CN(C)C(=O)Oc1ccccc1	6	nt	nt	nt	94*
C[C@H](CO)N1C[C@H](C)[C@H](CN(C)Cc2cncnc2)Oc2ncc(-c3ccc(F)cc3)cc2C1=O	1	nt	nt	nt	5
NC(=S)N/N=C\c1ccccc1OCc1ccccc1	0	37	-3	1	-2
Cc1noc(C)c1NC(=O)Nc1ccc2c(c1)C(=O)N([C@H](C)CO)C[C@H](C)[C@@H](CN(C)S(=O)(=O)c1cn(C)cn1)OCCCC[C@H](C)O2	8	nt	nt	nt	24
COc1ccc(S(=O)(=O)N(C)[C@H]2C[C@H]3c4cc(-c5ccccc5)ccc4CCN3C(=O)[C@H]2[C@H](C)O)cc1	-2	-6	-9	-2	-23
CC1=C(C#N)C(=O)NC(=O)/C1=C\c1ccc(-c2cc(C)c(C)cc2[N+](=O)[O-])o1	17*	3	-11	-4	-8
C[C@@H]1CN([C@H](C)CO)S(=O)(=O)c2ccc(C#Cc3cccc(F)c3)cc2O[C@@H]1CN(C)C(=O)NC1CCCCC1	17*	nt	nt	nt	-7
COc1cccc(NC(=O)N[C@H]2C=C[C@H](CC(=O)N3CCN(C)CC3)O[C@H]2CO)c1	1	nt	nt	nt	-4
COc1ccc(-n2nnnc2SCC(=O)c2ccc3c(c2)OCCO3)c(OC)c1	27*	10	6	9	-2
COc1ccc(S(=O)(=O)Nc2cccc3c2O[C@@H](CN(C)S(=O)(=O)c2c(C)noc2C)[C@H](C)CN([C@@H](C)CO)C3=O)cc1	5	nt	nt	nt	127*
Cc1ccc(S(=O)(=O)N(C)C[C@@H]2OCCCC[C@H](C)Oc3ccc(NS(=O)(=O)c4ccc(F)cc4)cc3C(=O)N([C@@H](C)CO)C[C@H]2C)cc1	19*	nt	nt	nt	2
CN(C[C@H]1[C@@H](c2ccc(C3=CCCC3)cc2)[C@@H](CO)N1CCC(F)(F)F)S(C)(=O)=O	25*	nt	nt	nt	nt
C[C@@H]1CN([C@H](C)CO)C(=O)CCCn2nncc2CO[C@@H]1CN(C)Cc1ccc2c(c1)OCO2	-2	nt	nt	nt	-2
C[C@H](CO)N1C[C@H](C)[C@H](CN(C)C(=O)Nc2ccc(C(F)(F)F)cc2)OCCCC[C@H](C)Oc2ccc(NC(=O)Nc3ccc(F)cc3)cc2C1=O	17*	nt	nt	nt	2
Cc1ccc(S(=O)(=O)N(C)C[C@@H]2OCCCC[C@@H](C)Oc3ccc(NC(=O)NC4CCCCC4)cc3C(=O)N([C@H](C)CO)C[C@H]2C)cc1	4	nt	nt	nt	-14
Nc1ccc2c(S(=O)(=O)O)cccc2c1S(=O)(=O)O	nt	24	4	-1	3
COc1cc2ccccc2cc1C(=O)N(CCN(C)C)c1nc2c(OC)ccc(OC)c2s1	7	72*	-4	-5	6
COc1ccccc1OCC(=O)NCC1CCCN(C(=O)c2ccccc2C(C)=O)C1 (stereo not drawn)	17*	68*	-5	0	-5
COc1cc(Cl)c(C)cc1NC(=O)CSc1ccc(C)cc1	-3	50*	-8	3	3
COc1cc2c(cc1OC)CN(C(=O)[C@@H]1[C@H]3C(=O)O[C@H](c4ccccc4)[C@H](c4ccccc4)N3[C@H](c3ccc(OCCO)cc3)[C@@]13C(=O)Nc1ccc(C#CC4(O)CCCCCC4)cc13)CC2	0	nt	nt	nt	-13
COc1ccc(NC(=S)N2CCC(C(O)(c3ccccc3)c3ccccc3)CC2)cc1	nt	-18	0	-7	nt
SMILES	SIRT5 block	CRFBP-R2 block	PKA-R2B act	PKA-R1A act	S100A4 inh HTS
CC(C)(C)OC(=O)N(CCc1ccccc1)Cc1ccc(OCc2cccc(NC(=O)C3CC3)c2)cc1	18*	-27	16	6	-2
Cc1cc(C)c2[nH]c(C(=O)Nc3ccc4c(c3)OCO4)cc2c1	0	29	1	-7	-5
COc1ccc(Cn2c(=O)sc3ccccc3c2=O)cc1	2	-17	-7	-10	-2
C[C@@H]1CN([C@@H](C)CO)C(=O)c2cc(NS(=O)(=O)c3ccccc3)ccc2O[C@@H](C)CCCCO[C@H]1CN(C)Cc1ccc(C(F)(F)F)cc1	18*	nt	nt	nt	6
COc1cccc(NC(=O)N2CC(=O)N3[C@@H](CO)[C@H](c4ccc(C#CCC5CCCC5)cc4)[C@@H]3C2)c1	20*	nt	nt	nt	-1
COc1ccc(S(=O)(=O)Nc2ccc3c(c2)C(=O)N([C@@H](C)CO)C[C@@H](C)[C@H](CN(C)Cc2ccc(-c4ccccc4)cc2)O3)cc1	21*	nt	nt	nt	6

Compound activity as filed in PubChem.
